# Experimental data reported in ChEMBL document CHEMBL1255376, “Comparative surveillance study of telavancin activity against recently collected gram-positive clinical isolates from across the United States” (2008).
# How the values were obtained:
# Format in all cases: functional
# Enterococcus faecalis [1] = experiment: Antibacterial activity against vancomycin-susceptible Enterococcus faecalis clinical isolate by broth microdilution method
# Method in brief: (§1)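 MICs by CLSI broth microdilution in frozen trays pre-loaded with serial dilutions of each agent. Quality-control strains run in parallel: E. faecalis ATCC 29212 and ATCC 51299, S. aureus ATCC 29213, S. pneumoniae ATCC 49619. Comparator susceptibility categories follow CLSI breakpoints. Methicillin resistance in staphylococci assigned from the oxacillin MIC.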
# Staphylococcus [2] = experiment: Antibacterial activity against daptomycin-nonsusceptible coagulase-negative Staphylococcus isolate 1285835 by broth microdilution method
# Method in brief: (§2)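 MIC by CLSI broth microdilution in frozen microtiter trays holding serial dilutions of each agent, prepared from standard laboratory powders. E. faecalis ATCC 29212 and ATCC 51299, S. aureus ATCC 29213 and S. pneumoniae ATCC 49619 run in parallel as quality-control strains. Comparator susceptibility interpreted with CLSI breakpoints.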
# Staphylococcus [3] = experiment: Antibacterial activity against methicillin-resistant coagulase-negative unspeciated Staphylococcus clinical isolate by broth microdilution method; method in brief: as §1
# Streptococcus sp. [4] = experiment: Antibacterial activity against Streptococcus sp. Group F clinical isolate by broth microdilution method
# Method in brief: (§3)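 MIC by CLSI broth microdilution in frozen microtiter trays holding serial dilutions of each agent, prepared from standard laboratory powders. Comparator susceptibility interpreted with CLSI breakpoints.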
# Streptococcus pyogenes = experiment: Antibacterial activity against Streptococcus pyogenes clinical isolate by broth microdilution method; method in brief: as §2
# Streptococcus oralis = experiment: Antibacterial activity against Streptococcus oralis clinical isolate by broth microdilution method; method in brief: as §2
# [5] = test system: Staphylococcus haemolyticus; experiment: Antibacterial activity against methicillin-resistant coagulase-negative Staphylococcus haemolyticus clinical isolate by broth microdilution method; method in brief: as §1
# Staphylococcus cohnii = experiment: Antibacterial activity against methicillin-resistant coagulase-negative Staphylococcus cohnii clinical isolate by broth microdilution method; method in brief: as §1
# [6] = test system: Streptococcus constellatus; experiment: Antibacterial activity against Streptococcus constellatus clinical isolate by broth microdilution method; method in brief: as §2
# [7] = test system: Streptococcus intermedius; experiment: Antibacterial activity against Streptococcus intermedius clinical isolate by broth microdilution method; method in brief: as §2
# Streptococcus agalactiae = experiment: Antibacterial activity against Streptococcus agalactiae clinical isolate by broth microdilution method; method in brief: as §2
# Enterococcus faecalis [8] = experiment: Antibacterial activity against vancomycin-resistant and teichoplanin-susceptible Enterococcus faecalis clinical isolate by broth microdilution method; method in brief: as §1
# Staphylococcus aureus [9] = experiment: Antibacterial activity against daptomycin-nonsusceptible Staphylococcus aureus isolate 1171063 by broth microdilution method; method in brief: as §1
# Staphylococcus aureus [10] = experiment: Antibacterial activity against daptomycin-nonsusceptible Staphylococcus aureus isolate 1171055 by broth microdilution method; method in brief: as §1
# Streptococcus sanguinis = experiment: Antibacterial activity against Streptococcus sanguinis clinical isolate by broth microdilution method; method in brief: as §2
# Staphylococcus aureus [11] = experiment: Antibacterial activity against methicillin-susceptible Staphylococcus aureus clinical isolate by broth microdilution method; method in brief: as §1
# Staphylococcus simulans = experiment: Antibacterial activity against methicillin-susceptible coagulase-negative Staphylococcus simulans clinical isolate by broth microdilution method; method in brief: as §1
# Staphylococcus xylosus = experiment: Antibacterial activity against methicillin-resistant coagulase-negative Staphylococcus xylosus clinical isolate by broth microdilution method; method in brief: as §1
# Enterococcus faecium [12] = experiment: Antibacterial activity against vancomycin-susceptible Enterococcus faecium clinical isolate by broth microdilution method; method in brief: as §2
# Staphylococcus aureus [13] = experiment: Antibacterial activity against methicillin-resistant Staphylococcus aureus clinical isolate by broth microdilution method; method in brief: as §1
# Streptococcus sp. [14] = experiment: Antibacterial activity against Streptococcus sp. clinical isolate by broth microdilution method; method in brief: as §3
# [15] = test system: Staphylococcus epidermidis; experiment: Antibacterial activity against methicillin-resistant coagulase-negative Staphylococcus epidermidis clinical isolate by broth microdilution method; method in brief: as §1
# Staphylococcus capitis = experiment: Antibacterial activity against methicillin-susceptible coagulase-negative Staphylococcus capitis clinical isolate by broth microdilution method; method in brief: as §1
# Enterococcus faecium [16] = experiment: Antibacterial activity against vancomycin- and teichoplanin-nonsusceptible Enterococcus faecium clinical isolate by broth microdilution method; method in brief: as §1
# [17] = test system: Staphylococcus saprophyticus; experiment: Antibacterial activity against methicillin-susceptible coagulase-negative Staphylococcus saprophyticus clinical isolate by broth microdilution method; method in brief: as §1
smiles,measurement,setting,value
CCCCCCCCCC(=O)N[C@@H](Cc1c[nH]c2ccccc12)C(=O)N[C@H](CC(N)=O)C(=O)N[C@@H](CC(=O)O)C(=O)N[C@@H]1C(=O)NCC(=O)N[C@@H](CCCN)C(=O)N[C@@H](CC(=O)O)C(=O)N[C@H](C)C(=O)N[C@@H](CC(=O)O)C(=O)NCC(=O)N[C@H](CO)C(=O)N[C@@H]([C@H](C)CC(=O)O)C(=O)N[C@@H](CC(=O)c2ccccc2N)C(=O)O[C@@H]1C,MIC90,Enterococcus faecalis [1],1 µg/mL
same,MIC,Staphylococcus [2],> 1 µg/mL
same,MIC50,Staphylococcus [3],0.5 µg/mL
same,MIC90,Staphylococcus [3],1 µg/mL
same,MIC50,Streptococcus sp. [4],0.06 µg/mL
same,MIC90,Streptococcus sp. [4],0.25 µg/mL
same,MIC50,Streptococcus pyogenes,0.06 µg/mL
same,MIC90,Streptococcus pyogenes,0.06 µg/mL
same,MIC50,Streptococcus oralis,0.25 µg/mL
same,MIC90,Streptococcus oralis,1 µg/mL
same,MIC50,[5],0.5 µg/mL
same,MIC90,[5],1 µg/mL
same,MIC50,Staphylococcus cohnii,0.5 µg/mL
same,MIC90,Staphylococcus cohnii,1 µg/mL
same,MIC50,[6],0.25 µg/mL
same,MIC90,[6],1 µg/mL
same,MIC50,[7],0.25 µg/mL
same,MIC90,[7],1 µg/mL
same,MIC50,Streptococcus agalactiae,0.25 µg/mL
same,MIC90,Streptococcus agalactiae,0.25 µg/mL
same,MIC,Enterococcus faecalis [8],0.5 µg/mL
same,MIC,Staphylococcus aureus [9],> 1 µg/mL
same,MIC,Staphylococcus aureus [10],> 1 µg/mL
same,MIC50,Streptococcus sanguinis,0.25 µg/mL
same,MIC90,Streptococcus sanguinis,1 µg/mL
same,MIC50,Staphylococcus aureus [11],0.5 µg/mL
same,MIC90,Staphylococcus aureus [11],0.5 µg/mL
same,MIC50,Staphylococcus simulans,0.5 µg/mL
same,MIC90,Staphylococcus simulans,1 µg/mL
same,MIC50,Staphylococcus xylosus,0.5 µg/mL
same,MIC90,Staphylococcus xylosus,1 µg/mL
same,MIC50,Enterococcus faecium [12],2 µg/mL
same,MIC90,Enterococcus faecium [12],4 µg/mL
same,MIC50,Staphylococcus aureus [13],0.5 µg/mL
same,MIC90,Staphylococcus aureus [13],0.5 µg/mL
same,MIC50,Streptococcus sp. [14],0.25 µg/mL
same,MIC90,Streptococcus sp. [14],1 µg/mL
same,MIC50,[15],0.5 µg/mL
same,MIC90,[15],1 µg/mL
same,MIC50,Staphylococcus capitis,0.5 µg/mL
same,MIC90,Staphylococcus capitis,1 µg/mL
same,MIC50,Enterococcus faecium [16],2 µg/mL
same,MIC90,Enterococcus faecium [16],4 µg/mL
same,MIC50,[17],0.5 µg/mL
same,MIC90,[17],1 µg/mL
